Here are results for 37 compounds from ChEMBL document CHEMBL4385631, “Small molecule inhibition of microRNA-21 expression reduces cell viability and microtumor formation” (Bioorg Med Chem, 2019).

A word on the EC50: it is the concentration that produces a half-maximal response. The inhibition is the relative decrease from the control value, in per cent. One may read the IC50 as the concentration that gives 50% inhibition.

Molecules are shown by their SMILES. Active and inactive are the calls of the source. The rule behind the calls is not given here.

Series [1] deals with microRNA 21. As to the kind of experiment: Inhibition of miR-21 RNA (unknown origin) in HeLa cells harboring luciferase gene assessed as increase in luminescence at 10 uM after 48 hrs by Bright-glo luciferase assay relative to DMSO. It counts as cell-based. Put shortly:
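HeLa-miR21-Luc stable reporter cells treated at 10 µM for 48 h. Luminescence normalized to cell viability and expressed as fold change over DMSO control. Mean ± SD of at least three independent experiments.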

Series [2] concerns the target microRNA 21. As to the kind of experiment: Inhibition of miR-21 RNA (unknown origin) in HeLa cells harboring luciferase gene after 48 hrs by Bright-glo luciferase assay. It counts as cell-based. Put shortly:
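HeLa-miR21-Luc stable reporter cells treated across a concentration range, then Bright-Glo assay. Luciferase signal normalized first to cell viability, then to DMSO. Three independent experiments; EC50 from nonlinear regression fit.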

Series [3] has as its system HeLa. In words: Effect on non-miRNA pathway in human HeLa cells harboring psi-check empty vector assessed as increase in luminescence at 10 uM after 48 hrs by dual luciferase assay relative to control. It counts as functional. Put shortly: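 HeLa cells transfected with psiCHECK-empty reporter (sequence not targeted by any known miRNA), then treated at 10 µM for 48 h. Dual luciferase assay; firefly signal normalized to Renilla, then to DMSO. Three independent experiments, mean ± SD; unpaired t-test.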

Series [4] relates to microRNA 122. In words: Inhibition of miR-122 RNA (unknown origin) in HuH7 cells harboring luciferase gene assessed as reduction in luminescence at 10 uM after 48 hrs by dual luciferase assay relative to control. The class given is cell-based. Put shortly: (§1)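 Huh7-miR122 stable reporter cells treated at 10 µM for 48 h; known miR-122 inhibitor as positive control. Dual luciferase assay; Renilla signal normalized to firefly, then to DMSO. Three independent experiments, mean ± SD; unpaired t-test.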

For series [5], the system named is microRNA 21. In words: Binding affinity to pre-miR-21 RNA (unknown origin) assessed as melting temperature by UV spectroscopic analysis (reference value: 56 degC). The class given is nucleic-acid assay.
Series [6] concerns microRNA 21. As to the kind of experiment: Inhibition of miR-21 RNA promoter (unknown origin) in HeLa cells expressing pGL4-miR21p assessed as decrease in miR-21 RNA promoter activity at 10 uM preincubated for 48 hrs followed by pGL4-miR21p transfection after 24 hrs by Bright-glo luciferase assay relative to DMSO. The class given is cell-based.
The next series has as its system HEK293. In words: Antiproliferative activity against human HEK293 cells cell viability after 72 hrs by XTT assay. It counts as cell-based. The conditions noted are these: hek293, 72 h. Put shortly: (§2)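 Cells treated with a serial dilution of compound for 72 h; viability read by XTT assay.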
Series [7] deals with HeLa. As to the kind of experiment: Antiproliferative activity against human HeLa cells cell viability after 72 hrs by XTT assay. The class given is functional, cell-based. Put shortly: as §2
For orientation: Tetrazolium dyes change colour on reduction, which living cells bring about.

In series [8] the test system is HeLa. In words: Induction of apoptosis in human HeLa cells assessed as increase in caspase 3/7 activity at 10 uM after 24 hrs by caspase3/7 activity assay. It counts as functional. Put shortly:
(§3)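 HeLa cells treated for 24 h, then caspase-3/7 activity assay.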

Series [9] concerns HeLa. In words: Anticlonogenic activity against human HeLa cells assessed as reduction in colony formation after 2 weeks by crystal violet staining based microscopic method. The class given is functional, cell-based. The conditions noted are these: 336 h. Put shortly: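 HeLa cells suspended in low-melt agarose and exposed to a dilution series of compound for two weeks at 37 °C, then imaged.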

The test system of series [10] is microRNA 21. As to the kind of experiment: Inhibition of pri-miR-21 RNA in human HeLa cells assessed as decrease in pri-miR-21 RNA level at 10 uM after 48 hrs by RT-qPCR method relative to control. It counts as cell-based. Put shortly:
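HeLa cells treated at 10 µM for 48 h; primary miR-21 levels measured by RT-qPCR.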
(Quantitative PCR measures a nucleic acid by following its amplification.)

The test system of series [11] is HeLa. As to the kind of experiment: Induction of apoptosis in human HeLa cells assessed as increase in caspase 3/7 activity at 50 uM after 24 hrs by caspase3/7 activity assay relative to control. The class given is functional. Put shortly:
as §3

For series [12], the system named is microRNA 21. In words: Inhibition of miR-21 RNA in human HeLa cells assessed as reduction in matured miR-21 RNA at 10 uM after 48 hrs by RT-qPCR analysis relative to control.
The subject of series [13] is microRNA 21. As to the kind of experiment: Inhibition of miR-21 RNA in human A549 cells assessed as reduction in matured miR-21 RNA at 10 uM after 48 hrs by RT-qPCR analysis relative to control.
Series [14] deals with Luciferin 4-monooxygenase (Photinus pyralis) (UniProt P08659). In words: Inhibition of recombinant firefly luciferase activity assessed as reduction in luminescence at 10 uM by Bright-glo luciferase assay relative to control.
Series [15] relates to microRNA 21. As to the kind of experiment: Inhibition of miR-21 RNA in human SKOV3 cells assessed as reduction in matured miR-21 RNA at 10 uM after 48 hrs by RT-qPCR analysis relative to control.
For series [16], the system named is microRNA 122. As to the kind of experiment: Inhibition of miR-122 RNA (unknown origin) in HuH7 cells harboring luciferase gene assessed as increase in luminescence at 10 uM after 48 hrs by dual luciferase assay relative to control. It counts as cell-based. Put shortly: as §1
Series [17] concerns the target Luciferin 4-monooxygenase (Photinus pyralis) (UniProt P08659). As to the kind of experiment: Inhibition of recombinant firefly luciferase activity assessed as reduction in luminescence at 10 uM by Bright-glo luciferase assay.

Luciferin 4-monooxygenase (Photinus pyralis), sequence (P08659 whole entry): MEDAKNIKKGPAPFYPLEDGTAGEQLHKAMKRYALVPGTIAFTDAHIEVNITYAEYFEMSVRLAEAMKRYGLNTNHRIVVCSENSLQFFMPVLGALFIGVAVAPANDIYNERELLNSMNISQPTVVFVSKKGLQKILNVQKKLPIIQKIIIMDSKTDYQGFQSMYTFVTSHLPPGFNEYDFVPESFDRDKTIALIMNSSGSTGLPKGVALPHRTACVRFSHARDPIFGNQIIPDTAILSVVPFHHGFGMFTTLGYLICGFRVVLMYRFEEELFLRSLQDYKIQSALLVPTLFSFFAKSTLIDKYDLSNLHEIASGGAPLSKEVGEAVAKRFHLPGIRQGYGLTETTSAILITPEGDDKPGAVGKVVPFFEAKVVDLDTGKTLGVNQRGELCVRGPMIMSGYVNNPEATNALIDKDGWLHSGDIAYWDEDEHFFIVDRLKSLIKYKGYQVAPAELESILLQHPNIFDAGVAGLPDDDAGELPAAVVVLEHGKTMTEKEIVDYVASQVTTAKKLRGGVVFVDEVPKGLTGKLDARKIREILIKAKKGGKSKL

In the case of `O=C(COc1ccc([N+](=O)[O-])cc1)Nc1ccc(-c2nc3cc(Cl)ccc3o2)cc1`, the fold change (FC) in the series with microRNA 21 [1] came to 3.58.

Regarding `C#CCN(C(=O)COc1ccc(OC)cc1)c1ccc(-c2nc3cc(Cl)ccc3o2)cc1`, the fold change (FC) in the series on microRNA 21 [1] is 1.61.

In the case of `O=C(COc1ccccc1)Nc1cccc(-c2nc3ccccc3o2)c1`, the fold change (FC) with microRNA 21 [1] was 1.75.

In the case of `O=C(COc1ccccc1)Nc1ccc(-c2nc3cc(Cl)ccc3o2)cc1`, in the series with microRNA 21 [1], the fold change (FC) turned out to be 2.87.

On to `O=C(COc1ccccc1I)Nc1ccc(-c2nc3ccccc3s2)cc1`, for which the fold change (FC) in the series with microRNA 21 [1] worked out at 1.55.

As to `O=C(COc1ccccc1)Nc1ccc(-c2nc3cc(F)ccc3o2)cc1`, the fold change (FC) in the series on microRNA 21 [1] is 1.58.

On to `O=C(Nc1ccc(-c2nc3cc(Cl)ccc3o2)cc1)Oc1ccccc1`, for which the fold change (FC) in the series on microRNA 21 [1] stood at 3.86.

In the case of `COc1ccc(NCC(=O)Nc2ccc(-c3nc4cc(Cl)ccc4o3)cc2)cc1`, in the series with microRNA 21 [1], the fold change (FC) is 0.14.

`O=C(COc1ccccc1)Nc1ccc(-c2nc3ccccc3s2)cc1`: the fold change (FC) in the series on microRNA 21 [1] came to 1.68.

In the case of `O=C(COc1ccccc1)Nc1ccc(-c2nc3ccc(Cl)cc3o2)cc1`, the fold change (FC) in the series with microRNA 21 [1] was found to be 2.65.

Consider `O=C(COc1ccccc1)Nc1ccc2cc(-c3nc4cc(Cl)ccc4o3)ccc2c1`, for which the fold change (FC) in the series on microRNA 21 [1] was 1.3.

Consider `COc1ccc(OCC(=O)Nc2nc3ccc(-c4nc5cc(Cl)ccc5o4)cc3s2)cc1`, for which the fold change (FC) in the series on microRNA 21 [1] stood at 0.03.

As to `COc1ccc(OCC(=O)Nc2ccc(-c3nc4cc(F)ccc4o3)cc2)cc1`, in the series with microRNA 21 [1], the fold change (FC) amounted to 2.14.

For the compound `COc1ccc(OCC(=O)Nc2ccc(-c3nc4ncccc4o3)cc2)cc1`, in the series with microRNA 21 [1], the fold change (FC) is 2.25.

With `O=C(COc1ccccc1)Nc1ccc(-c2nc3ccccc3o2)cc1`, the fold change (FC) in the series with microRNA 21 [1] came to 1.47.

With `COc1ccc(OCC(=O)Nc2ccc(-c3nc4cc(Cl)ccc4o3)cc2)cc1`, the fold change (FC) in the series on microRNA 21 [1] stood at 4.87; with microRNA 122 [4], 0.2; in the series with HeLa [11] it was 2. The concentration giving a half-maximal response (EC50) came to 6.7 µM on microRNA 21 [2] and 7.3 µM with HeLa [9]. Besides, the inhibition entry in the series on microRNA 21 [2] is “Dose-dependent effect”; in the series on microRNA 21 [6] it was 78%; in the series with microRNA 21 [10], 79%; with microRNA 21 [12], 57%; in the series with microRNA 21 [13], 33%; in the series with microRNA 21 [15], 31%. For the same compound, the outcome in the series on HeLa [3] was inactive. In the series on microRNA 21 [5], the Tm worked out at 56.2 °C. For the same compound, the figures for the Activity entry in the series with HEK293 and with HeLa [8] were “Non-Toxic” and 50%, respectively. The compound further registered an IC50 in the series with HeLa [7] of over 50 µM. Moreover, in series [14], the inhibition entry is “inactive”.

Regarding `COc1ccc(OCC(=O)Nc2ccc(-c3nc4ccccc4s3)cc2)cc1`, the fold change (FC) in the series with microRNA 21 [1] is 1.56.

As to `COc1ccc(OCC(=O)Nc2ccc(-c3nc4ccc(Cl)cc4o3)cc2)cc1`, the fold change (FC) in the series with microRNA 21 [1] was determined as 3.32.

Turning to `COc1ccc(OC(=O)Nc2ccc(-c3nc4cc(Cl)ccc4o3)cc2)cc1`, the fold change (FC) with microRNA 21 [1] came out at 3.48.

On to `O=C(COc1ccc(-c2ccccc2)cc1)Nc1ccc(-c2nc3cc(Cl)ccc3o2)cc1`, for which, in the series on microRNA 21 [1], the fold change (FC) stood at 2.64.

On to `COc1ccc(OCC(=O)Nc2ccc(-c3nc4cc(Br)ccc4o3)cc2)cc1`, for which the fold change (FC) was 6.19 in the series on microRNA 21 [1] and 1.5 - 1.8 in the series on HeLa [3]. The same compound gave an EC50 on microRNA 21 [2] of 6.4 µM. For the same compound, the inhibition result is “Dose-dependent effect” in the series with microRNA 21 [2] and 38% in series [14].

Consider `COc1ccc(OCC(=O)Nc2ccc(-c3nc4ccccc4o3)cc2)cc1`, for which, in the series with microRNA 21 [1], the fold change (FC) turned out to be 0.27.

In the case of `O=S(=O)(c1ccc2c(c1)CCCN2)N1CCC[C@H]2CCCC[C@@H]21`, in the series with microRNA 122 [16], the fold change (FC) is over 3.5.

Turning to `O=C(COc1ccccc1I)Nc1ccc(-c2nc3ccccc3o2)cc1`, the fold change (FC) in the series on microRNA 21 [1] was determined as 1.53.

Take `O=C(O)c1cccc(-c2noc(-c3ccccc3F)n2)c1` [ATALUREN]: the “fold change (FC)” value with HeLa [3] was 1.5 - 1.8. Moreover, the inhibition in series [17] came out at 94%.

On to `Cc1cc(OCC(=O)Nc2ccc(-c3nc4cc(Cl)ccc4o3)cc2)ccc1C(C)C`, for which the fold change (FC) in the series with microRNA 21 [1] worked out at 2.23.

Turning to `COc1ccc(OCC(=O)Nc2ccc(-c3nc4cc(-c5ccccc5)ccc4o3)cc2)cc1`, the fold change (FC) is 7.87 with microRNA 21 [1] and 1.5 - 1.8 in the series on HeLa [3]. On microRNA 21 [2], this compound yielded a concentration for a half-maximal effect (EC50) of 3.5 µM. In addition, the inhibition result was “Dose-dependent effect” with microRNA 21 [2] and 27% in [14].

With `O=C(COc1ccc(F)cc1)Nc1ccc(-c2nc3cc(Cl)ccc3o2)cc1`, the fold change (FC) with microRNA 21 [1] worked out at 2.86.

In the case of `COc1cccc(OCC(=O)Nc2ccc(-c3nc4cc(Cl)ccc4o3)cc2)c1`, the fold change (FC) is 5.37 in the series with microRNA 21 [1] and 1.5 - 1.8 in the series on HeLa [3]. Also, the EC50 on microRNA 21 [2] came out at 4.7 µM. Moreover, the results for the inhibition result (in the series on microRNA 21 [2]; in [14]) were “Dose-dependent effect” and 44%, respectively.

As to `COc1ccc(OCC(=O)Nc2ccc(-c3nc4cc(Cl)ccc4[nH]3)cc2)cc1`, the fold change (FC) in the series with microRNA 21 [1] turned out to be 1.6.

For the compound `COc1ccc(OCC(=O)Nc2cccc(-c3nc4ccccc4o3)c2)cc1`, in the series on microRNA 21 [1], the fold change (FC) turned out to be 4.73.

As to `COc1ccc(OCC(=O)Nc2cccc(-c3nc4cc(Cl)ccc4o3)c2)cc1`, the fold change (FC) with microRNA 21 [1] turned out to be 3.19.

Take `O=C(COc1ccccc1)Nc1ccc(-c2nc3cc(Cl)ccc3[nH]2)cc1`: the fold change (FC) in the series on microRNA 21 [1] came to 0.41.

As for `COc1ccc(SCC(=O)Nc2ccc(-c3nc4cc(Cl)ccc4o3)cc2)cc1`, the fold change (FC) in the series on microRNA 21 [1] is 2.64.

Regarding `COc1ccc(OCC(=O)N(C)c2ccc(-c3nc4cc(Cl)ccc4o3)cc2)cc1`, the fold change (FC) with microRNA 21 [1] came to 0.88.

In the case of `O=C(COc1ccccc1)Nc1cccc(-c2nc3cc(Cl)ccc3o2)c1`, in the series with microRNA 21 [1], the fold change (FC) amounted to 2.14.

As to `N#Cc1ccc(OCC(=O)Nc2ccc(-c3nc4cc(Cl)ccc4o3)cc2)cc1`, in the series on microRNA 21 [1], the fold change (FC) was found to be 2.08.
